# Experimental data collected from several papers.
# Protocols differ between the studies behind these lines.
# Target: Serine/threonine-protein kinase BRSK2 (BRSK2, Homo sapiens, UniProt Q8IWQ3)
# Sequence (Q8IWQ3 1-736, as in one of the studies): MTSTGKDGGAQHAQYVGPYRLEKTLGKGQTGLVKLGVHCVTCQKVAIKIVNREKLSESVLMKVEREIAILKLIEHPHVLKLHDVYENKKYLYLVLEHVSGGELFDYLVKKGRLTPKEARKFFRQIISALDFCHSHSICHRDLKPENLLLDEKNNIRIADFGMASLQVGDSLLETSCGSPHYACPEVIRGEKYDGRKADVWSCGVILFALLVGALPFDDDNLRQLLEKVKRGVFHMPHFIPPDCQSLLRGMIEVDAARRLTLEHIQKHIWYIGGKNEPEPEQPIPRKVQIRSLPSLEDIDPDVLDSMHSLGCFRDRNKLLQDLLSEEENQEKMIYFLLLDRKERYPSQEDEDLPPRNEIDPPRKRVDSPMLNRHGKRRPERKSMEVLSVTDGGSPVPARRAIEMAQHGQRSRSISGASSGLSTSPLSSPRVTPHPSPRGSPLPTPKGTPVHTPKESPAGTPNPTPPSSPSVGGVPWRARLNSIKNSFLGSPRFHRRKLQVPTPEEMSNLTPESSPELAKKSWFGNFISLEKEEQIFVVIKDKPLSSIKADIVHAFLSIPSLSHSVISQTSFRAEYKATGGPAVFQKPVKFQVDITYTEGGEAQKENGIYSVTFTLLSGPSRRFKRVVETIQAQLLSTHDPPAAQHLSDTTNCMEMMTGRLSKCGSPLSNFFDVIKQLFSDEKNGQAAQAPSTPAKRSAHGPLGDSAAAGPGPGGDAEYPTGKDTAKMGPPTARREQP
Structure (SMILES),assay,conditions,remaining binding [%]
O=C(c1ccc(Nc2ncc(Cl)c(-c3cc4ccccc4s3)n2)cc1)N1CCC(N2CCCC2)CC1,"binding, competition with immobilised ligand",1 µM,53
COc1cnc(Nc2cccc(S(N)(=O)=O)c2)nc1N1CCN(c2ccccc2)C(=O)C1,"binding, competition with immobilised ligand",1 µM,100
CN(C)c1ncnc(-c2ccc3nc(Nc4cc(CN5CCN(C(=O)CC(F)(F)F)CC5)ccn4)[nH]c3c2)c1Cl,"cell-free assay, competition with immobilised ligand",1 µM,100
Nc1ncc2c(n1)-c1c([nH]c3ccc(C#CC4CC4)cc13)CCCC2,"binding, competition with immobilised ligand",1 µM,93
CN(C)c1nccc(-c2cnc3ncccn23)n1,binding,1 µM,100
O=C(c1ccc(Nc2ncc(Cl)c(-c3ccc(Cl)s3)n2)cc1)N1CCC(N2CCCC2)CC1,"binding, competition with immobilised ligand",1 µM,58
CC1CCCN1c1nccc(-c2cnn3ncccc23)n1 (stereo not drawn),binding,1 µM,100
CCN1CCN(Cc2ccc(C(=O)Nc3ccc(C)c(Oc4ccc5c(c4)CC(=O)N5)c3)cc2C(F)(F)F)CC1,"binding, competition with immobilised ligand",1 µM,100
CNC(=O)[C@@H]1CC[C@@H](n2c(-c3ccc4cnccc4c3)nc3ccc(C(=O)NCc4cccc(C(N)=O)c4)cc32)C1,"binding, competition with immobilised ligand",1 µM,93
COc1cc(-c2cn(C3CCc4ccccc4N(CC(F)(F)F)C3=O)nn2)ccc1-n1ccc(C)n1 (stereo not drawn),"cell-free assay, competition with immobilised ligand",1 µM,97
C[C@@H]1CCN(c2nccc(-c3cnn4ncccc34)n2)C1,binding,1 µM,91
O=C(Nc1cnc(Oc2ccc(F)cc2)nc1)N1CCc2ncccc2[C@@H]1c1ccc(F)cc1,"cell-free assay, competition with immobilised ligand",1 µM,89
N[C@H]1CCN(c2nccc(-c3cnn4ncccc34)n2)C1,binding,1 µM,100
O=C(Nc1cccnn1)N1CC(C/C=C/c2cncc(Oc3ccc(C(F)(F)F)cn3)n2)C1,"cell-free assay, competition with immobilised ligand",1 µM,100
O=C(NCC1CCOCC1)c1n[nH]cc1NC(=O)c1c(F)cccc1F,"binding, competition with immobilised ligand",1 µM,95
O=C(c1ccc(Nc2nccc(-c3cc4ccccc4s3)n2)cc1)N1CCC(N2CCCC2)CC1,"binding, competition with immobilised ligand",1 µM,91
CN(C)c1nccc(-c2cnn3ncccc23)n1,binding,1 µM,84
COc1ccc2cc(OCC3(C(=O)O)CN(C(=O)c4ccc(F)cc4)C3)ccc2c1,"cell-free assay, competition with immobilised ligand",1 µM,100
c1cncc(-c2cccc(Nc3nccc(NC4CCCCC4)n3)c2)c1,"binding, competition with immobilised ligand",10 µM,99
NS(=O)(=O)c1cc(NC(=O)Cc2ccccc2)ccc1Oc1cccc(Cl)c1,"cell-free assay, competition with immobilised ligand",1 µM,91
CN(C)c1ncc(F)c(-c2cnn3ncccc23)n1,binding,1 µM,100
